Measurements reported in ChEMBL document CHEMBL4270599, “Synthesis of a 3'-C-ethynyl-β-d-ribofuranose purine nucleoside library: Discovery of C7-deazapurine analogs as potent antiproliferative nucleosides” (Eur J Med Chem, 2018).

Assays:
[1] = test system: HCT-116; experiment: Growth inhibition of human HCT116 cells assessed as cell growth at 10^-6 M incubated for 48 hrs by sulforhodamine B assay relative to control; format: functional; conditions: HCT-116, 48 h, read-out: Activity
[2] = test system: SF-268; experiment: Growth inhibition of human SF268 cells assessed as cell growth at 10^-6 M incubated for 48 hrs by sulforhodamine B assay relative to control; format: functional; conditions: SF-268, 48 h, read-out: Activity
[3] = test system: HT-29; experiment: Growth inhibition of human HT-29 cells assessed as cell growth at 10^-4 M incubated for 48 hrs by sulforhodamine B assay relative to control; format: functional; conditions: HT-29, 48 h, read-out: Activity
[4] = test system: DU-145; experiment: Growth inhibition of human DU145 cells assessed as cell growth at 10^-5 M incubated for 48 hrs by sulforhodamine B assay relative to control; format: functional; conditions: DU-145, 48 h, read-out: Activity
[5] = test system: SN12C; experiment: Growth inhibition of human SN12C cells assessed as cell growth at 10^-7 M incubated for 48 hrs by sulforhodamine B assay relative to control; format: functional; conditions: read-out: Activity
[6] = test system: OVCAR-8; experiment: Growth inhibition of human OVCAR8 cells assessed as cell growth at 10^-8 M incubated for 48 hrs by sulforhodamine B assay relative to control; format: functional; conditions: OVCAR-8, 48 h, read-out: Activity
[7] = test system: CCRF-CEM; experiment: Growth inhibition of human CCRF-CEM cells assessed as cell growth at 10^-8 M incubated for 48 hrs by sulforhodamine B assay relative to control; format: functional; conditions: read-out: Activity
[8] = test system: SN12C; experiment: Growth inhibition of human SN12C cells assessed as cell growth at 10^-5 M incubated for 48 hrs by sulforhodamine B assay relative to control; format: functional; conditions: read-out: Activity
[9] = test system: PC-3; experiment: Growth inhibition of human PC3 cells assessed as cell growth at 10^-5 M incubated for 48 hrs by sulforhodamine B assay relative to control; format: functional; conditions: PC-3, 48 h, read-out: Activity
[10] = test system: SK-MEL-5; experiment: Cytotoxicity against human SK-MEL-5 cells after 48 hrs by SRB assay; format: functional; conditions: SK-MEL-5, 48 h
[11] = test system: UO-31; experiment: Growth inhibition of human UO31 cells assessed as cell growth at 10^-8 M incubated for 48 hrs by sulforhodamine B assay relative to control; format: functional; conditions: UO-31, 48 h, read-out: Activity
[12] = test system: MCF7; experiment: Growth inhibition of human MCF7 cells assessed as cell growth at 10^-8 M incubated for 48 hrs by sulforhodamine B assay relative to control; format: functional; conditions: MCF7, 48 h, read-out: Activity
[13] = test system: 786-0; experiment: Cytotoxicity against human 786-0 cells after 48 hrs by SRB assay; format: functional; conditions: 786-0, 48 h
[14] = test system: ACHN; experiment: Growth inhibition of human ACHN cells assessed as cell growth at 10^-8 M incubated for 48 hrs by sulforhodamine B assay relative to control; format: functional; conditions: read-out: Activity
[15] = test system: SR; experiment: Growth inhibition of human SR cells assessed as cell growth at 10^-8 M incubated for 48 hrs by sulforhodamine B assay relative to control; format: functional; conditions: read-out: Activity
[16] = test system: TK-10; experiment: Growth inhibition of human TK10 cells assessed as cell growth at 10^-7 M incubated for 48 hrs by sulforhodamine B assay relative to control; format: functional; conditions: TK-10, 48 h, read-out: Activity
[17] = test system: SK-OV-3; experiment: Growth inhibition of human SKOV3 cells assessed as cell growth at 10^-8 M incubated for 48 hrs by sulforhodamine B assay relative to control; format: functional; conditions: SK-OV-3, 48 h, read-out: Activity
[18] = test system: EKVX; experiment: Growth inhibition of human EKVX cells assessed as cell growth at 10^-6 M incubated for 48 hrs by sulforhodamine B assay relative to control; format: functional; conditions: read-out: Activity
[19] = test system: SW-620; experiment: Growth inhibition of human SW620 cells assessed as cell growth at 10^-6 M incubated for 48 hrs by sulforhodamine B assay relative to control; format: functional; conditions: SW-620, 48 h, read-out: Activity
[20] = test system: OVCAR-5; experiment: Growth inhibition of human OVCAR5 cells assessed as cell growth at 10^-5 M incubated for 48 hrs by sulforhodamine B assay relative to control; format: functional; conditions: OVCAR-5, 48 h, read-out: Activity
[21] = test system: MOLT-4; experiment: Growth inhibition of human MOLT4 cells assessed as cell growth at 10^-7 M incubated for 48 hrs by sulforhodamine B assay relative to control; format: functional; conditions: MOLT-4, 48 h, read-out: Activity
[22] = test system: HL-60(TB); experiment: Growth inhibition of human HL-60(TB) cells assessed as cell growth at 10^-5 M incubated for 48 hrs by sulforhodamine B assay relative to control; format: functional; conditions: HL-60, 48 h, read-out: Activity
[23] = test system: SF-268; experiment: Growth inhibition of human SF268 cells assessed as cell growth at 10^-7 M incubated for 48 hrs by sulforhodamine B assay relative to control; format: functional; conditions: SF-268, 48 h, read-out: Activity
[24] = test system: RPMI-8226; experiment: Growth inhibition of human RPMI8226 cells assessed as cell growth at 10^-7 M incubated for 48 hrs by sulforhodamine B assay relative to control; format: functional; conditions: RPMI-8226, 48 h, read-out: Activity
[25] = test system: A549; experiment: Growth inhibition of human A549/ATCC cells assessed as cell growth at 10^-4 M incubated for 48 hrs by sulforhodamine B assay relative to control; format: functional; conditions: A549, 48 h, read-out: Activity
[26] = test system: OVCAR-4; experiment: Growth inhibition of human OVCAR4 cells assessed as cell growth at 10^-6 M incubated for 48 hrs by sulforhodamine B assay relative to control; format: functional; conditions: OVCAR-4, 48 h, read-out: Activity
[27] = test system: A549; experiment: Growth inhibition of human A549/ATCC cells assessed as cell growth at 10^-7 M incubated for 48 hrs by sulforhodamine B assay relative to control; format: functional; conditions: A549, 48 h, read-out: Activity
[28] = test system: A498; experiment: Growth inhibition of human A498 cells assessed as cell growth at 10^-7 M incubated for 48 hrs by sulforhodamine B assay relative to control; format: functional; conditions: A498, 48 h, read-out: Activity
[29] = test system: TK-10; experiment: Cytotoxicity against human TK10 cells after 48 hrs by SRB assay; format: functional; conditions: TK-10, 48 h; for CC50: read-out: LC50 (the source's name)
[30] = test system: HCT-15; experiment: Growth inhibition of human HCT15 cells assessed as cell growth at 10^-8 M incubated for 48 hrs by sulforhodamine B assay relative to control; format: functional; conditions: HCT-15, 48 h, read-out: Activity
[31] = test system: SN12C; experiment: Cytotoxicity against human SN12C cells after 48 hrs by SRB assay; format: functional
[32] = Antiproliferative activity against HMVEC-d cells after 4 days by Coulter counter method; format: cell-based; conditions: Homo sapiens, 96 h
Summary of the method: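 Primary HUVEC, primary HMVEC-d and the HMEC-1 line seeded at 20,000 cells/well in gelatin-coated plates in EC growth medium (EGM2). After overnight incubation, 5-fold compound dilutions added. Cells proliferated four days with compound, then trypsinized and counted by Coulter counter to derive IC₅₀.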

[33] = test system: A498; experiment: Growth inhibition of human A498 cells assessed as cell growth at 10^-6 M incubated for 48 hrs by sulforhodamine B assay relative to control; format: functional; conditions: A498, 48 h, read-out: Activity
[34] = read-out: LC50 (the source's name)
[35] = read-out: pLC50 (the source's name) (converted)

C#C[C@@]1(O)[C@@H](CO)O[C@@H](n2cc(Br)c3c(N)ncnc32)[C@@H]1O
growth at 1 µM [1]: 2 to 3% | growth at 1 µM [2]: 34 to 36% | growth at 100 µM [3]: 1 to 2% | growth at 10 µM [4]: 7 to 10% | growth at 0.1 µM [5]: 31 to 69% | growth at 0.01 µM [6]: 53 to 76% | growth at 0.01 µM [7]: 96 to 100% | growth at 10 µM [8]: 1 to 3% | growth at 10 µM [9]: 3% | GI50 ([10]; read-out: GI50): 0.0478 to 0.239 µM | CC50 [10, 34]: 6.24 to 100 µM | TGI ([10]; read-out: TGI): 0.522 to 7.18 µM | growth at 0.01 µM [11]: 70 to 84% | growth at 0.01 µM [12]: 60 to 74% | GI50 ([13]; read-out: GI50): 0.164 to 0.351 µM | TGI ([13]; read-out: TGI): 0.593 to 1.63 µM | growth at 0.01 µM [14]: 97% | growth at 0.01 µM [15]: 101 to 104% | growth at 0.1 µM [16]: 99 to 103% | growth at 0.01 µM [17]: 91 to 93% | growth at 1 µM [18]: 4 to 17% | growth at 1 µM [19]: 4 to 9% | growth at 10 µM [20]: 11 to 12% | growth at 0.1 µM [21]: 44 to 66% | growth at 10 µM [22]: -51% | growth at 0.1 µM [23]: 78 to 87% | growth at 0.1 µM [24]: 41 to 83% | growth at 100 µM [25]: 9 to 12% | growth at 1 µM [26]: 19 to 29% | growth at 0.1 µM [27]: 48 to 80% | growth at 0.1 µM [28]: 88 to 98% | GI50 ([29]; read-out: GI50): 0.411 to 0.481 µM | CC50 [29]: > 100 µM | TGI ([29]; read-out: TGI): 85.8 to 100 µM | growth at 0.01 µM [30]: 80 to 84% | GI50 ([31]; read-out: GI50): 0.0377 to 0.218 µM | CC50 [31, 34]: > 100 µM | TGI ([31]; read-out: TGI): > 100 µM | TGI ([31]; read-out: pTGI (converted)): > 100 µM | IC50 [32]: 0.0019 µM

C#C[C@@]1(O)[C@@H](CO)O[C@@H](n2ccc3c(N)ncnc32)[C@@H]1O
growth at 1 µM [1]: 38% | growth at 1 µM [2]: 76% | growth at 100 µM [3]: -17% | growth at 10 µM [4]: -8% | growth at 0.1 µM [5]: 96% | growth at 0.01 µM [6]: 103% | growth at 0.01 µM [7]: 102% | growth at 1 µM [33]: 80% | growth at 10 µM [8]: -31% | growth at 10 µM [9]: -37% | TGI ([10]; read-out: TGI): 2.96 µM | GI50 ([10]; read-out: pGI50 (converted)): 1.55 µM | CC50 [10, 35]: 5.62 µM | TGI ([10]; read-out: pTGI (converted)): 2.95 µM | growth at 0.01 µM [11]: 94% | growth at 0.01 µM [12]: 83% | TGI ([13]; read-out: TGI): 6.15 µM | GI50 ([13]; read-out: pGI50 (converted)): 1.62 µM | LC50 (lethal concentration, 50% cell kill) ([13]; read-out: pLC50 (converted)): 25.7 µM | TGI ([13]; read-out: pTGI (converted)): 6.17 µM | growth at 0.01 µM [14]: 97% | growth at 0.01 µM [15]: 101% | growth at 0.1 µM [16]: 110% | growth at 0.01 µM [17]: 94% | growth at 1 µM [18]: 67% | growth at 1 µM [19]: 38% | growth at 10 µM [20]: -8% | growth at 0.1 µM [21]: 95% | growth at 10 µM [22]: -24% | growth at 0.1 µM [23]: 95% | growth at 0.1 µM [24]: 98% | growth at 100 µM [25]: 3% | growth at 1 µM [26]: 75% | growth at 0.1 µM [27]: 107% | growth at 0.1 µM [28]: 105% | CC50 [29]: > 100 µM | TGI ([29]; read-out: TGI): 9.48 µM | GI50 ([29]; read-out: pGI50 (converted)): 2.63 µM | TGI ([29]; read-out: pTGI (converted)): 9.55 µM | growth at 0.01 µM [30]: 92% | TGI ([31]; read-out: TGI): 3.91 µM | GI50 ([31]; read-out: pGI50 (converted)): 0.794 µM | CC50 [31, 35]: 38 µM | TGI ([31]; read-out: pTGI (converted)): 3.89 µM
